Measurements from ChEMBL document CHEMBL1142891, “Lead discovery and optimization of T-type calcium channel blockers” (Bioorg Med Chem, 2007).

Key:
Assay type in all cases: cell-based
[1] = biological target: T1, Voltage-dependent T-type calcium channel subunit alpha-1G (Homo sapiens, UniProt O43497); assay: Inhibition of T type calcium channel subunit alpha1G expressed in HEK293 cells assessed as effect on KCl-induced increase in intracellular calcium level at 10 uM by FDSS assay
Summary of the method: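 HEK293 cells stably co-expressing α1G and Kir2.1 were plated at 40,000 cells/well and used the next day. Loaded 60 min at room temperature with 5 µM fluo3/AM plus 0.001% Pluronic F-127 in HEPES buffer (1.8 mM CaCl2, pH 7.4). Depolarized with 70 mM KCl in buffer containing 10 mM CaCl2; the rise in intracellular Ca2+ was read by fluorescence.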

[2] = biological target: T1, Voltage-dependent T-type calcium channel subunit alpha-1G; assay: Inhibition of T type calcium channel subunit alpha-1G expressed in HEK293 cells assessed as effect on T-type calcium currents at 10 uM by patch clamp method
[3] = biological target: T1, Voltage-dependent T-type calcium channel subunit alpha-1G; assay: Inhibition of T type calcium channel subunit alpha-1G expressed in HEK293 cells assessed as effect on T-type calcium currents by patch clamp method
Summary of the method: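 Whole-cell patch clamp on HEK293 cells expressing α1G. Electrodes of 3-4 MΩ held internal solution (mM): 130 KCl, 11 EGTA, 5 Mg-ATP, 10 HEPES, pH 7.4. External solution (mM): 140 NaCl, 2 CaCl2, 10 HEPES, 10 glucose, pH 7.4. Currents evoked every 15 s by a 50 ms step from -100 to -30 mV. Read-out was peak current; IC50 from dose-response fits.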

[4] = biological target: Voltage-dependent T-type calcium channel subunit alpha-1H (Homo sapiens) (UniProt O95180); assay: Inhibition of T type calcium channel subunit alpha-1H expressed in Xenopus oocytes at 100 uM by FDSS assay; details: Oocyte
Voltage-dependent T-type calcium channel subunit alpha-1H (Homo sapiens), sequence (O95180 whole entry): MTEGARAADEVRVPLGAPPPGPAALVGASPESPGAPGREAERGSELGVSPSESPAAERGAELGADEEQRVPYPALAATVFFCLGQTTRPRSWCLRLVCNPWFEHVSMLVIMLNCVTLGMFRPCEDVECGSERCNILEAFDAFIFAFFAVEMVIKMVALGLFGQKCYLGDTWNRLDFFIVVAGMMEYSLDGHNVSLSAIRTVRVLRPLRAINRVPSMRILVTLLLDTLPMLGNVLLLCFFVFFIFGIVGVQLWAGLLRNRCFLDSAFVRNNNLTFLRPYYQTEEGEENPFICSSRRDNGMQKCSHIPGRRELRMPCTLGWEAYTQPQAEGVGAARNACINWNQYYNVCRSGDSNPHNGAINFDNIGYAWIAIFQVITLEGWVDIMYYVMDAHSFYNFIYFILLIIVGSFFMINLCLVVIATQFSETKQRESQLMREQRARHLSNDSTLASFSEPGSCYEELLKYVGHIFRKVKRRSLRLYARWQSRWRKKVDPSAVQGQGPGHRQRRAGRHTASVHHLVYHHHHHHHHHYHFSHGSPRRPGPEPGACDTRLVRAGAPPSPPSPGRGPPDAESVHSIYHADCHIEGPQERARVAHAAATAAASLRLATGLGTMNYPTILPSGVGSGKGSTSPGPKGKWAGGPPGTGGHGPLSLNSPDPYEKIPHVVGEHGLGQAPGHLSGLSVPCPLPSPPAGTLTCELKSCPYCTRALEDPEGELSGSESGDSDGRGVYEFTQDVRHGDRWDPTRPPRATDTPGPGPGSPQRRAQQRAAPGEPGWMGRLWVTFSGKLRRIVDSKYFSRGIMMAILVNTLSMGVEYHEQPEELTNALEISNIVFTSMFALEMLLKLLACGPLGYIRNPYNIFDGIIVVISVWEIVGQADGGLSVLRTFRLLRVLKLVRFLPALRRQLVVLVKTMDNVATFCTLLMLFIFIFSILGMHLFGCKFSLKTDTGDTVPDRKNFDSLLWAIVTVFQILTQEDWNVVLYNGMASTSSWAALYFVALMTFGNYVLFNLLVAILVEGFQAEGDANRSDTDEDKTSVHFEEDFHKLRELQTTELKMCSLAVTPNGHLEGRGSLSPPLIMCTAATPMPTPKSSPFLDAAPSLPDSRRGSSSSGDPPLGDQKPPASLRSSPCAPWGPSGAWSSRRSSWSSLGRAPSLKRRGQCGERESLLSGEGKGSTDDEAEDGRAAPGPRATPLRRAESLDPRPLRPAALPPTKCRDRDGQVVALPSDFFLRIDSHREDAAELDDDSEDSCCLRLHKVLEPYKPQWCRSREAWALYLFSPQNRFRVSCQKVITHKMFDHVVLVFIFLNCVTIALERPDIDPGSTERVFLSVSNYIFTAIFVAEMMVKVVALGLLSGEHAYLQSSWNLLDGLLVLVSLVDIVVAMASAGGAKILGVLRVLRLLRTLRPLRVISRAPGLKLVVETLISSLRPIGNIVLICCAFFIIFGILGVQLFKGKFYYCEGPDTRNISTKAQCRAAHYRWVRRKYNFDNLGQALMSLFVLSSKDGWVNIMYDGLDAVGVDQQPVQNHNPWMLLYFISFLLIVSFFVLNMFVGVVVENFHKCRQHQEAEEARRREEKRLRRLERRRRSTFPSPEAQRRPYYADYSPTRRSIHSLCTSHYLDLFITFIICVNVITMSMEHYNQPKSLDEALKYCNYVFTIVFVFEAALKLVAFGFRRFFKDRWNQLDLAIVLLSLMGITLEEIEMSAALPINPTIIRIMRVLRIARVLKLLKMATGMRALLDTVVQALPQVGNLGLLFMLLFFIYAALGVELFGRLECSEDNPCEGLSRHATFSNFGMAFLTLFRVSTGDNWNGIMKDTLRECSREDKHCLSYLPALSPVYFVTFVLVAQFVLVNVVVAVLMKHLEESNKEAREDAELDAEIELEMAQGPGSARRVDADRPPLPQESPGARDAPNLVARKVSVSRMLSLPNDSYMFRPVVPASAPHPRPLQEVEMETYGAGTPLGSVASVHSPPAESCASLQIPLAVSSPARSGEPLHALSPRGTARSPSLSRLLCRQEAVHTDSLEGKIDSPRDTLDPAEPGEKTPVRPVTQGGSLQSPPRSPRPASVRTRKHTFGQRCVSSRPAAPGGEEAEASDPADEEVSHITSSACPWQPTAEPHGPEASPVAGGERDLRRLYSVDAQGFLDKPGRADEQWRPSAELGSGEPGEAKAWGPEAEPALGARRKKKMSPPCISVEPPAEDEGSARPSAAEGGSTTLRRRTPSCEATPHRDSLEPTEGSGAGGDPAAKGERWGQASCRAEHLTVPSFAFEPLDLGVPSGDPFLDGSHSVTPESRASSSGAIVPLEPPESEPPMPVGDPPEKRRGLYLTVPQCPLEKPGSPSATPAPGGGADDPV

T1 sequence (O43497 whole entry): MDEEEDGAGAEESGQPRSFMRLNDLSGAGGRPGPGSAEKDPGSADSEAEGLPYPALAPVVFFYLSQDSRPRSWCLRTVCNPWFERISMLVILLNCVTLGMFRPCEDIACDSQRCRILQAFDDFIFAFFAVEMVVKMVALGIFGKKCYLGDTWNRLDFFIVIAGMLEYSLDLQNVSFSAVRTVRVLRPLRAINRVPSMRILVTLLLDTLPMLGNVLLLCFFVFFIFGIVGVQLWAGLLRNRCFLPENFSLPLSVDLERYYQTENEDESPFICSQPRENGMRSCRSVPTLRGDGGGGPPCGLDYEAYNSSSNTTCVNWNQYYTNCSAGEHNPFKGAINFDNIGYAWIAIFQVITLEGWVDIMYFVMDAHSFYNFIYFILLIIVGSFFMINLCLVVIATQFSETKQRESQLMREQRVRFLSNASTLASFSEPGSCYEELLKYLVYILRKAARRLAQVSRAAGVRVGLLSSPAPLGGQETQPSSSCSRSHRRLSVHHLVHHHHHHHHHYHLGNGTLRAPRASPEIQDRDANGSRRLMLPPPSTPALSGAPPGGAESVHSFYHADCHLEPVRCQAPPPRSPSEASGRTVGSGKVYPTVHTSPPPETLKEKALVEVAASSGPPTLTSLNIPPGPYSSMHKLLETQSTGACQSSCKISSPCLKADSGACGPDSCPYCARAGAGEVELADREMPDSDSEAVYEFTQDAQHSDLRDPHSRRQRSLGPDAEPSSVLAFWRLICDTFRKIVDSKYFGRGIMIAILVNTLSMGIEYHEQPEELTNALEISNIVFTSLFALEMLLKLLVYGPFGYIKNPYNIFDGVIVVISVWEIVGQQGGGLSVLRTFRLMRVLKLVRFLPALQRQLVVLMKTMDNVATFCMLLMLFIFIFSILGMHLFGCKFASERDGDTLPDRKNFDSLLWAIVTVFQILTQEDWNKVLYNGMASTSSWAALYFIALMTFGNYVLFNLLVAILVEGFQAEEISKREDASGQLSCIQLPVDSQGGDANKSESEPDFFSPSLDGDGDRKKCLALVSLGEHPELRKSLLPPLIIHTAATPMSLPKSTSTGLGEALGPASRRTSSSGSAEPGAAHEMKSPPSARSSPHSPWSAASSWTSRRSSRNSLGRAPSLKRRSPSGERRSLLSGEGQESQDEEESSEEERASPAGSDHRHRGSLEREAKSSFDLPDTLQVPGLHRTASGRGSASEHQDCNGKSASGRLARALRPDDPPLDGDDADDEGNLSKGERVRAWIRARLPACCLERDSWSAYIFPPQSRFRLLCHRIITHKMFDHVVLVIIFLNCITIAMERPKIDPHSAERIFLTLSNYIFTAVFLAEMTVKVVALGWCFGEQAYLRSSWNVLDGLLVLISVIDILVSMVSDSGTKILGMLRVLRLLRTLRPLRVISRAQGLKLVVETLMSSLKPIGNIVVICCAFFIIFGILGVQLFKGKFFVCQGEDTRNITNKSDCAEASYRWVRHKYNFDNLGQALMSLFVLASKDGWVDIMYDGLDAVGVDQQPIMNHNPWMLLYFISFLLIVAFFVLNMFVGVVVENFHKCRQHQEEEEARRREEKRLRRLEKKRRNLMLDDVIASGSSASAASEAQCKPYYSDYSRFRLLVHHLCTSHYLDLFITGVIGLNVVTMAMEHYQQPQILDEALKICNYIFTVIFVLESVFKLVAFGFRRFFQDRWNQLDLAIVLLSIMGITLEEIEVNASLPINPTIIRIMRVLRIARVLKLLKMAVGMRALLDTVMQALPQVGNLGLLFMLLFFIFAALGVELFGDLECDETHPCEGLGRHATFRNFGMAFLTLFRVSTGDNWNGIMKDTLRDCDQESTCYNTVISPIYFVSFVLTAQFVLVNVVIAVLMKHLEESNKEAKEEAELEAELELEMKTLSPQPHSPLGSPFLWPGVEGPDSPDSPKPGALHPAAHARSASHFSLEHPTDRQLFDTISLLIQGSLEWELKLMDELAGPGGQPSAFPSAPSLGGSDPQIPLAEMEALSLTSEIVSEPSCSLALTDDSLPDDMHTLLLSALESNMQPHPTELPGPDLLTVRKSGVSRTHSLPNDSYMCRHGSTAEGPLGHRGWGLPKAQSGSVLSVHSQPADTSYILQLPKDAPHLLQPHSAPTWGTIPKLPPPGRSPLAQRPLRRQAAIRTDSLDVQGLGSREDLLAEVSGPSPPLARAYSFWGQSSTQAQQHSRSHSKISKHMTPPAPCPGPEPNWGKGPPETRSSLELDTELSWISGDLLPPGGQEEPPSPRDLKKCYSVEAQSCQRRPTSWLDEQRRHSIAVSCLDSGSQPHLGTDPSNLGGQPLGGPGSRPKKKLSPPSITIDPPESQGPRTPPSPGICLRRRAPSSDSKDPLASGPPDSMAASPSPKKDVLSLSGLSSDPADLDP

| Compound | inhibition [1] | inhibition [2] | IC50 [3] | inhibition [4] |
| --- | --- | --- | --- | --- |
| O=C(CCCCN1CCN(c2cccc(Cl)c2)CC1)Nc1ccccc1Cl | 54% | 93.2% | 1.91 µM | – |
| O=C(CCCN1CCN(Cc2ccc(Cl)cc2)CC1)Nc1cc(Cl)c(Cl)c(Cl)c1 | 27.5% | – | – | – |
| O=C(CCCN1CCN(Cc2ccc(Cl)c(Cl)c2)CC1)Nc1ccc(F)cc1F | 59.9% | – | – | – |
| O=C(CCN1CCN(c2ccc(F)cc2)CC1)Nc1ccc(F)cc1F | 29.7% | – | – | – |
| O=C(CCCN1CCN(Cc2ccc(Cl)c(Cl)c2)CC1)Nc1ccc(Cl)cc1Cl | 47.6% | 94.4% | 0.75 µM | – |
| O=C(CCCN1CCN(Cc2cccc(Cl)c2)CC1)Nc1ccc(F)cc1F | 30.2% | – | – | – |
| O=C(CCN1CCN(c2ccccc2)CC1)Nc1ccc(F)cc1F | 33.2% | – | – | – |
| O=C(CCCN1CCN(Cc2ccc3c(c2)OCO3)CC1)Nc1ccc(Cl)cc1Cl | 49.8% | 88.1% | 1.67 µM | – |
| COc1ccccc1N1CCN(CCCC(=O)Nc2ccc(F)cc2F)CC1 | 33% | – | – | – |
| O=C(CCCN1CCN(c2ccccc2F)CC1)Nc1cc(Cl)c(Cl)c(Cl)c1 | 20.1% | – | – | – |
| O=C(CCCN1CCN(c2ccccc2)CC1)Nc1ccc(F)cc1F | 36.8% | – | – | – |
| O=C(CCCCN1CCN(Cc2ccc(Cl)cc2)CC1)N1CCN(c2ccccc2)CC1 | 50.4% | 79.7% | 3.4 µM | – |
| O=C(CCCN1CCN(c2ccccc2Cl)CC1)Nc1cc(Cl)c(Cl)c(Cl)c1 | 13.6% | – | – | – |
| CCN1CCN(CCCCC(=O)N2CCN(CC(=O)Nc3cccc(C)c3)CC2)CC1 | -1.36% | – | – | – |
| N#Cc1ccccc1N1CCN(CCCCC(=O)N2CCN(CC(=O)Nc3ccccc3Cl)CC2)CC1 | 7.38% | – | – | – |
| O=C(CCCN1CCN(Cc2ccccc2)CC1)Nc1cc(Cl)c(Cl)c(Cl)c1 | 49.4% | – | – | – |
| COc1cccc(N2CCN(CCCC(=O)Nc3cc(Cl)c(Cl)c(Cl)c3)CC2)c1 | 21.6% | – | – | – |
| O=C(CCCN1CCN(Cc2cccc(Cl)c2)CC1)Nc1ccc(Cl)cc1Cl | 50.8% | 87.3% | 1.48 µM | – |
| CN1CCN(CCCCC(=O)N2CCN(CC(=O)Nc3cccc(C(F)(F)F)c3)CC2)CC1 | – | – | – | < 1% |
| O=C(CCN1CCN(Cc2ccccc2)CC1)Nc1ccc(F)cc1F | 21.1% | – | – | – |
| O=C(CCCCN1CCN(Cc2ccc(Cl)cc2)CC1)N1CCN(c2ccccc2F)CC1 | 48.3% | 89.7% | 1.81 µM | – |
| O=C(CCCN1CCN(c2ccccc2F)CC1)Nc1ccc(Cl)cc1Cl | 27.4% | – | – | – |
| O=C(CCCN1CCN(c2ccccc2)CC1)Nc1ccc(Cl)cc1Cl | 38.5% | 76.2% | 4.21 µM | – |
| O=C(CCCN1CCN(Cc2ccc(Cl)cc2)CC1)Nc1ccc(Cl)cc1Cl | 61.3% | 91.1% | 0.28 µM | – |
| O=C(CCN1CCN(c2ccccc2F)CC1)Nc1ccc(F)cc1F | 30.3% | – | – | – |
| CN1CCN(CCCCC(=O)N2CCN(CC(=O)Nc3cccc(Cl)c3)CC2)CC1 | – | – | – | < 1% |
| O=C(CCCN1CCN(Cc2ccc(Cl)cc2)CC1)Nc1ccc(F)cc1F | 48% | – | – | – |

| Compound | inhibition [1] | inhibition [2] | IC50 [3] | inhibition [4] |
| --- | --- | --- | --- | --- |
| O=C(CCN1CCN(Cc2ccc(Cl)cc2)CC1)Nc1ccc(F)cc1F | 33.2% | – | – | – |
| O=C(CCN1CCN(c2ccccc2Cl)CC1)Nc1ccc(F)cc1F | 28.4% | – | – | – |
| O=C(CCCN1CCN(c2cccc(Cl)c2)CC1)Nc1cc(Cl)c(Cl)c(Cl)c1 | 16.8% | – | – | – |
| O=C(CN1CCN(C(=O)CCCCN2CCN(c3ccccc3)CC2)CC1)Nc1ccccc1Cl | 25.2% | – | – | – |
| O=C(CCCN1CCN(c2ccc(Cl)cc2)CC1)Nc1ccc(Cl)cc1 | 48.3% | 94.6% | 2.64 µM | – |
| O=C(CCCN1CCN(c2ccc(F)cc2)CC1)Nc1ccc(F)cc1F | 38.1% | – | – | – |
| O=C(CCCCN1CCN(Cc2ccc(Cl)c(Cl)c2)CC1)N1CCN(c2ccccc2)CC1 | 56.2% | 73.8% | 2.91 µM | – |
| COc1cccc(N2CCN(CCCCC(=O)N3CCN(CC(=O)Nc4ccccc4Cl)CC3)CC2)c1 | 26.1% | – | – | – |
| O=C(CCCN1CCN(Cc2ccc3c(c2)OCO3)CC1)Nc1ccc(Cl)cc1 | 33.4% | 81.9% | 2.73 µM | – |
| O=C(CCCN1CCN(c2ccccc2F)CC1)Nc1ccc(F)cc1F | 32.2% | – | – | – |
| O=C(CCCN1CCN(c2ccc(F)cc2)CC1)Nc1cc(Cl)c(Cl)c(Cl)c1 | 20.7% | – | – | – |
| O=C(CCN1CCN(Cc2cccc(Cl)c2)CC1)Nc1ccc(F)cc1F | 34.7% | – | – | – |
| O=C(CCCN1CCN(c2ccc(F)cc2)CC1)Nc1ccc(Cl)cc1 | 32.5% | 76.1% | 3.49 µM | – |
| O=C(CCCN1CCN(Cc2ccccc2)CC1)Nc1ccc(Cl)cc1 | 30.8% | 78% | 3.52 µM | – |
| O=C(CCCN1CCN(Cc2c(F)cccc2Cl)CC1)Nc1ccc(Cl)cc1 | 39.8% | 72.8% | 3.27 µM | – |
| O=C(CCCN1CCN(Cc2ccccc2)CC1)Nc1ccc(F)cc1F | 23.2% | – | – | – |
| O=C(CCCN1CCN(c2cccc(Cl)c2)CC1)Nc1ccc(F)cc1F | 51% | – | – | – |
| O=C(CCCN1CCN(Cc2ccc(Cl)cc2)CC1)Nc1ccc(Cl)cc1 | 33.6% | 92.6% | 0.37 µM | – |
| O=C(CN1CCN(C(=O)CCCCN2CCN(c3ccc(F)cc3)CC2)CC1)Nc1ccccc1Cl | 34.9% | – | – | – |
| COc1cccc(N2CCN(CCC(=O)Nc3ccc(F)cc3F)CC2)c1 | 29.5% | – | – | – |
| O=C(CCCN1CCN(c2ccccc2)CC1)Nc1ccc(Cl)cc1 | 30.4% | 75.1% | 4.47 µM | – |
| O=C(CN1CCN(C(=O)CCCCN2CCN(Cc3cccc(Cl)c3)CC2)CC1)Nc1ccccc1Cl | 40.9% | – | – | – |
| CCN1CCN(CCCCC(=O)N2CCN(CC(=O)Nc3cccc(C(F)(F)F)c3)CC2)CC1 | – | – | – | 23.6% |
| O=C(CCCN1CCN(c2ccccc2Cl)CC1)Nc1ccc(Cl)cc1 | 37.3% | 60.5% | 6.01 µM | – |
| COc1cccc(N2CCN(CCCC(=O)Nc3ccc(Cl)cc3Cl)CC2)c1 | 44.2% | 80.3% | 3.81 µM | – |
| O=C(CCCN1CCN(c2ccccc2)CC1)Nc1cc(Cl)c(Cl)c(Cl)c1 | 38.3% | – | – | – |
| O=C(CCN1CCN(c2cccc(Cl)c2)CC1)Nc1ccc(F)cc1F | 26.4% | – | – | – |

| Compound | inhibition [1] | inhibition [2] | IC50 [3] | inhibition [4] |
| --- | --- | --- | --- | --- |
| COc1cccc(N2CCN(CCCC(=O)Nc3ccc(F)cc3F)CC2)c1 | 40.6% | – | – | – |
| O=C(CN1CCN(C(=O)CCCCN2CCN(c3ccccc3F)CC2)CC1)Nc1ccccc1Cl | 22.1% | – | – | – |
| O=C(CCCN1CCN(c2ccccc2F)CC1)Nc1ccc(Cl)cc1 | 36.1% | 79.2% | 3.63 µM | – |
| O=C(CCCN1CCN(Cc2c(F)cccc2Cl)CC1)Nc1ccc(Cl)cc1Cl | 49.6% | 89.6% | 2.4 µM | – |
| O=C(CCN1CCN(Cc2c(F)cccc2Cl)CC1)Nc1ccc(F)cc1F | 29.7% | – | – | – |
| CCN1CCN(CCCCC(=O)N2CCN(CC(=O)Nc3cccc(Cl)c3)CC2)CC1 | – | – | – | 71.6% |
| O=C(CN1CCN(C(=O)CCCCN2CCN(Cc3ccc(Cl)cc3)CC2)CC1)Nc1ccccc1Cl | 26.2% | – | – | – |
| COc1ccccc1N1CCN(CCCC(=O)Nc2ccc(Cl)cc2)CC1 | 51.8% | 84.3% | 2.61 µM | – |
| O=C(CCCN1CCN(Cc2cccc(Cl)c2)CC1)Nc1cc(Cl)c(Cl)c(Cl)c1 | 37% | – | – | – |
| O=C(CCCN1CCN(Cc2c(F)cccc2Cl)CC1)Nc1ccc(F)cc1F | 38.9% | – | – | – |
| O=C(CN1CCN(C(=O)CCCCN2CCN(Cc3ccccc3)CC2)CC1)Nc1ccccc1Cl | 15.9% | – | – | – |
| O=C(CCN1CCN(Cc2ccc(Cl)c(Cl)c2)CC1)Nc1ccc(F)cc1F | 34.6% | – | – | – |
| O=C(CCCCN1CCN(Cc2ccc(Cl)c(Cl)c2)CC1)Nc1ccccc1Cl | 55.9% | 91% | 1.01 µM | – |
| O=C(CN1CCN(C(=O)CCCCN2CCN(c3ccccc3)CC2)CC1)Nc1cccc(C(F)(F)F)c1 | – | – | – | 53% |
| O=C(CCCCN1CCN(Cc2cccc(Cl)c2)CC1)N1CCN(c2ccccc2F)CC1 | 48.8% | 87.1% | 2.44 µM | – |
| O=C(CCCN1CCN(c2ccccc2Cl)CC1)Nc1ccc(F)cc1F | 42% | – | – | – |
| O=C(CCCN1CCN(Cc2c(F)cccc2Cl)CC1)Nc1cc(Cl)c(Cl)c(Cl)c1 | 35.1% | – | – | – |
| COc1ccccc1N1CCN(CCC(=O)Nc2ccc(F)cc2F)CC1 | 37.1% | – | – | – |
| COc1ccccc1N1CCN(CCCC(=O)Nc2cc(Cl)c(Cl)c(Cl)c2)CC1 | 33.7% | – | – | – |
| O=C(CN1CCN(C(=O)CCCCN2CCN(c3ccccc3)CC2)CC1)Nc1cccc(Cl)c1 | – | – | – | 75.3% |
| O=C(CCCN1CCN(Cc2cccc(Cl)c2)CC1)Nc1ccc(Cl)cc1 | 38.3% | 92.4% | 1.8 µM | – |
| COc1ccccc1N1CCN(CCCC(=O)Nc2ccc(Cl)cc2Cl)CC1 | 42.7% | 79.1% | 3.34 µM | – |
| O=C(CCCN1CCN(c2cccc(Cl)c2)CC1)Nc1ccc(Cl)cc1Cl | 38.1% | 95.4% | 1.01 µM | – |
| O=C(CCCN1CCN(Cc2ccccc2)CC1)Nc1ccc(Cl)cc1Cl | 44.9% | 79.3% | 3.14 µM | – |
| COc1cccc(N2CCN(CCCC(=O)Nc3ccc(Cl)cc3)CC2)c1 | 40.6% | 84.1% | 2.78 µM | – |
